# Experimental data of several laboratories.
# Each line is one published result; the experiments were not run side by side.
# Target: Cytochrome P450 3A4 (CYP3A4, Homo sapiens, UniProt P08684)
Compound,assay,system,conditions,quantity,value
CC(=O)c1cccc(OCc2cc(C(=O)N(C)[C@@H](C)c3ccccn3)no2)c1,"enzyme activity, inhibitor","human, liver microsomes",,IC50,27 µM
CC1(C)CCC2(CC1)N[C@@H](C(=O)N[C@@H]1CC[C@@H](C(N)=O)OC1)[C@H](c1ccnc(Cl)c1F)[C@]21C(=O)Nc2cc(Cl)ccc21,"enzyme activity, inhibitor","human, liver microsomes","with preincubation, midazolam probe",kinact,0.00103 s⁻¹
CC(C)(C)OC(=O)N[C@H](CSCCC(=O)NCc1cccnc1)CC1CCCCC1,thermal stability,,,ΔTm,-2 °C
C=CC(=O)Nc1cc(Nc2nccc(Nc3cc(Cl)c(F)cc3C(C)(C)O)n2)c(OC)cc1N1CC[C@@H](N(C)C)C1,"enzyme activity, inhibitor","human, liver microsomes",10 µM,inhibition,24.3%
O=C(N[C@H](Cc1c[nH]c2ccccc12)C(=O)Nc1ccncc1)c1ccc(-c2cc(F)ccc2F)cc1F,"enzyme activity, inhibitor","human, liver microsomes",1 µM,inhibition,74%
CCN(Cc1cnc2nc(N)nc(N)c2n1)c1ccc(C(=O)N2CCC(C(=O)OC)CC2)cc1,"enzyme activity, inhibitor, luciferase",,10 µM,inhibition,-13.9%
COc1cc2c(c(OC)c1OC)-c1c(cc3c(c1OC)OCO3)[C@H](OC(=O)c1ccccc1)[C@@](C)(O)[C@@H](C)C2,"enzyme activity, inhibitor",,"15 min, pH 7.4",IC50,25 µM
COC(=O)C1CCN(C(=O)c2ccc(N(CCO)Cc3cnc4nc(N)nc(N)c4n3)cc2)CC1,"enzyme activity, inhibitor, luciferase",,10 µM,inhibition,-27.6%
CCc1cc(/C(C)=N/OCc2ccc(C3CCCCC3)c(C(F)(F)F)c2)ccc1CN1CC(C(=O)O)C1,"enzyme activity, inhibitor","human, liver microsomes","200 µM, 20 min, testosterone probe",inhibition,72.7%
NCCCCCC(=O)NCc1cccnc1,thermal stability,,,ΔTm,-0.2 °C
CCOC(=O)C1CCN(C(=O)c2ccc(N(CC)Cc3cnc4nc(N)nc(N)c4n3)cc2)CC1,"enzyme activity, inhibitor, luciferase",,10 µM,inhibition,-13.6%
CC(C)(C)OC(=O)N[C@H](CSCCC(=O)NCc1cccnc1)Cc1c[nH]c2ccccc12,thermal stability,,,ΔTm,0.2 °C
COC(=O)C1CCN(C(=O)Cc2ccc(NCc3cnc4nc(N)nc(N)c4n3)cc2)CC1,"enzyme activity, inhibitor, luciferase",,10 µM,inhibition,-1.83%
